Data set [1] can be described thus: Inhibition of porcine cholesterol esterase. More on the design: species or system Sus scrofa.
The target of data set [2] is T1, Papain (Carica papaya, UniProt P00784).
T1 sequence (P00784 whole entry): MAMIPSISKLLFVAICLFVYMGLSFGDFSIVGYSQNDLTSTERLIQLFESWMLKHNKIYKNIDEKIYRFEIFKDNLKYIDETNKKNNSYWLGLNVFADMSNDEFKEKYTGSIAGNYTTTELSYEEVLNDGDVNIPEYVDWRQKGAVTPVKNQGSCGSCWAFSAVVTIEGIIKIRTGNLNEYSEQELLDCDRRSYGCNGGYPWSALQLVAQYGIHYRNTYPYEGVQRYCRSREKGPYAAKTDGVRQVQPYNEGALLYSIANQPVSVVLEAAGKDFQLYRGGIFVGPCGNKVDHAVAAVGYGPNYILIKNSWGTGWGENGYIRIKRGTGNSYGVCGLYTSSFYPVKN
Briefly: Inhibition of Carica papaya papain.

Data set [3] concerns the target Acetylcholinesterase (Electrophorus electricus, UniProt O42275). Briefly: Inhibition of electric eel AChE.
Data set [4] deals with Prothrombin (Homo sapiens, UniProt P00734). Briefly: Inhibition of human thrombin.
The test system of data set [5] is Escherichia coli. Briefly: Antibacterial activity against Escherichia coli assessed as zone of inhibition at 20 ug/disk after 24 hrs by agar diffusion assay. The format is functional. As to conditions: read-out: DIZ. A digest of the protocol: (§1)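 Paper discs loaded at 20 μg/disk were placed on agar seeded with each bacterium (Mycobacterium phlei, Staphylococcus aureus or Escherichia coli). Read-out was the diameter of the inhibition zone, recorded in mm.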
(In general: In agar diffusion tests the substance spreads into inoculated agar from a disc or well.)

A short description of data set [6]: Inhibition of bovine trypsin. Details: species or system Bos taurus.
For data set [7], the system named is Staphylococcus aureus. Briefly: Antibacterial activity against Staphylococcus aureus assessed as zone of inhibition at 20 ug/disk after 24 hrs by agar diffusion assay. Particulars: read-out: DIZ. The format is functional. A digest of the protocol: as §1
In data set [8] the test system is Mycolicibacterium phlei. Briefly: Antibacterial activity against Mycobacterium phlei assessed as zone of inhibition at 20 ug/disk after 24 hrs by agar diffusion assay. Format: functional. As to conditions: read-out: DIZ. A digest of the protocol:
as §1

Data set [9] deals with T2, Neutrophil elastase (Homo sapiens, UniProt P08246).
T2 sequence (P08246 whole entry): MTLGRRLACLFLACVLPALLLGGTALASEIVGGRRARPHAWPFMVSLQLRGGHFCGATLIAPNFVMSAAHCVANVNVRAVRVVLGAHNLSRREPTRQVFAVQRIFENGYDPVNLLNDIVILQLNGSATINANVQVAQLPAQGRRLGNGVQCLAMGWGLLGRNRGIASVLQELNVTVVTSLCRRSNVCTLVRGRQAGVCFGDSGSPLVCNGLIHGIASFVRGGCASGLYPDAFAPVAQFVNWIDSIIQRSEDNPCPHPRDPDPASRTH
Briefly: Inhibition of human leukocyte elastase using MeOSuc-Ala-Ala-Pro-Val-para-nitroanilide chromogenic substrate after 10 mins spectrophotometrically. A digest of the protocol: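 Human leukocyte elastase enzyme inhibition assay; IC50 (μM) determined and reported as mean ± spread.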

Data set [10] in a line: Inhibition of bovine Chymotrypsin. Details: species or system Bos taurus.
Data set [11] relates to L929. Briefly: Cytotoxicity against mouse L929 cells after 5 days by MTT assay. As to conditions: L929, 120 h. Format: cell-based. The method in brief: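 MTT viability assay run on mouse fibroblast cells; result expressed as IC50 (μM).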
For orientation: Tetrazolium assays rely on reduction of a dye to a coloured formazan, in cell work by metabolically active cells.

Data set [12] concerns Escherichia coli. Briefly: Antibacterial activity against Escherichia coli at 20 ug/disk after 24 hrs by agar diffusion assay.
Data set [13] has as its system Mycolicibacterium phlei. Briefly: Antibacterial activity against Mycobacterium phlei at 20 uL after 24 hrs by agar diffusion assay. Format: functional, organism-based.
Data set [14] deals with Staphylococcus aureus. Briefly: Antibacterial activity against Staphylococcus aureus at 20 uL after 24 hrs by agar diffusion assay. The format is functional, organism-based.
Data set [15] concerns L929. Briefly: Cytotoxicity against mouse L929 cells at 60 uL after 5 days by MTT assay. The format is cell-based. Particulars: l929, 120 h.

Calls of active or inactive are those of the source. The calls are words filed in the database; no cut-off is given here.

Usually IC50 stands for the concentration needed to halve the response being measured.

Sequence of Acetylcholinesterase (O42275 whole entry): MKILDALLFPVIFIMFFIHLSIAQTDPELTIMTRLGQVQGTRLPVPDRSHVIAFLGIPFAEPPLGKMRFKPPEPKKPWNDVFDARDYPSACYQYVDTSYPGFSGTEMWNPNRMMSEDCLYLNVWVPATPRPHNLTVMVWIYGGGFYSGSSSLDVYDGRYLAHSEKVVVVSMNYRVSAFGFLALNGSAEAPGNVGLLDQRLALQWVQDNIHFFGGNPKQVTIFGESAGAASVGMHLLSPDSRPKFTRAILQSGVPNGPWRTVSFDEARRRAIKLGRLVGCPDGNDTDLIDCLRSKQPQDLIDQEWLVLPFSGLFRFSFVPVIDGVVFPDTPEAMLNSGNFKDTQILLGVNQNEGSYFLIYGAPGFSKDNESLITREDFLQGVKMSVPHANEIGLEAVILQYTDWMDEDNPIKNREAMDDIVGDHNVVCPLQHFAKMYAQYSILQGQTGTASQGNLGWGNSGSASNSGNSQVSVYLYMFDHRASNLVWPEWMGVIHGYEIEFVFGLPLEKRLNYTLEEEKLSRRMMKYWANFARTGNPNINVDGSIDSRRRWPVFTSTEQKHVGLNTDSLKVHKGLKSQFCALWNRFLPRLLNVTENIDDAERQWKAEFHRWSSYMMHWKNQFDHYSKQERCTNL

With `Cc1cc(O)cc2c1C1=C(C(=O)C2=O)C(C)(C)[C@H](C)O1`, the IC50 in data set [1] was above 50 µM; in [2], above 50 µM; in [3] it was above 50 µM; in [4], above 50 µM; in [6], above 50 µM; in data set [9], above 20 µM. Moreover, the figures for the IC50 in data set [10] and in data set [11] were above 50 µM and 7.5 µM, respectively. Also, the zone of inhibition at 20 µg/disc in data set [5] amounted to 12 mm; in data set [7] it was 14 mm; in [8], 18 mm.
With `C[C@@H]1OC2=C(C(=O)C(=N)c3c(O)c(O)cc(C=O)c32)C1(C)C`, the IC50 was above 50 µM in [1]; above 50 µM in [2]; above 50 µM in data set [3]; above 50 µM in data set [4]; above 50 µM in data set [6]; 3.01 µM in data set [9]. The molecule also registered an IC50 in [10] above 50 µM. For the same molecule, the outcome in [12], in [13] and in data set [14] was inactive. For the same molecule, in data set [15], the Activity result is recorded as “Non-toxic”.
For the molecule `Cc1cc(O)c2c3c(c(O)c4c(c13)O[C@@H](C)C4(C)C)NC2=O`, the IC50 was above 50 µM in data set [1]; above 50 µM in [2]; above 50 µM in data set [3]; above 50 µM in [4]; above 50 µM in [6]; 9.28 µM in [9]. The IC50 in [10] is above 50 µM. The result in data set [12], in data set [13] and in [14] was inactive. Also, the Activity result in data set [15] is “Non-toxic”.

(Values after ChEMBL document CHEMBL1833924, “HLE-inhibitory alkaloids with a polyketide skeleton from the marine-derived fungus Coniothyrium cereale” (J Nat Prod, 2011).)
